Source: PubChem
KCNK9 block: inhibitors of human KCNK9 two-pore domain potassium channel. B-score at 10 µM. Q9NPC2. 310,000 compounds, 1.2% hits. HEK293 KCNK9, FluxOR thallium flux fluorescence; active compounds read low. AID 488922;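 active means ratio B-score over 3 SD below the library mean, with starting fluorescence within 5 SD of its mean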;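 further: negative B-score means less thallium flux so channel inhibition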
KCC2 mod: modulates chloride dependent transport by human KCC2; Q9H2X9; KCC2 cells, thallium flux FluoZin-2 fluorescence; B-score of Tl+ flux slope (higher = more flux/activation; lower = inhibition) at 10 µM; 190,000 compounds, 2.2% hits;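 active means thallium flux slope and its plate-corrected score both differing from the plate sample mean at a set confidence after two filtering rounds, in either direction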;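 further: slope of fluorescence scaled to starting intensity during 10 to 20 s after thallium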
KCNQ1 pot: potentiators or activators of human KCNQ1 potassium channel | P51787 | CHO-K1 KCNQ1, thallium flux FluxOR fluorescence; active compounds read high | B-score at 10 µM | 310,000 compounds, 0.35% hits;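 active means fluorescence ratio B-score, a plate-corrected score, at least three library SD, with initial intensity B-score within 5 SD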
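System: Stable KCNQ1 CHO-K1 line | Incubation: 90 min dye loading and 20 min compound exposure, both at room temperature | Measure: Ratio B score | Medium: Assay buffer for compound exposure, DMSO matched across wells | Compound dosing: Single-concentration screen | Probe or stimulus: K+/Tl+ depolarizing stimulus | Measured by: Kinetic FluxOR fluorescence, 10 s baseline plus 110 s post-stimulus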
hERG protect: hERG (human) protection from proarrhythmic block; Q12809; 310,000 compounds, 0.51% hits; activation (rescue from dofetilide block), less the hit threshold, % at 10 µM; CHO-hERG, FluxOR thallium flux, dofetilide IC70 present;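 active means activation above the mean of controls blocked by dofetilide plus 5 SD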;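 further: thallium influx through hERG after potassium depolarization seen as dye fluorescence rise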
KCNQ1 block: human KCNQ1 channel inhibition. CHO-K1 KCNQ1, FluxOR thallium flux fluorescence; active compounds read high. B-score at 10 µM. 310,000 compounds, 1.3% hits. P51787;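 active means compounds whose thallium flux B-score, printed positive for inhibition, exceeds three library SD while starting fluorescence stays within three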;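 further: channel opened by potassium depolarization with thallium stimulus after 20 min compound exposure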
KCNK3 block: human KCNK3 channel inhibition, primary screen; O14649; CHO-KCNK3 thallium flux, FluxOR fluorescence; active compounds read low; B-score at 10 µM; 340,000 compounds, 0.84% hits; AID 602410;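 active means B-score under library mean minus 4 SD, starting fluorescence ratio at most library mean plus 5 SD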;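 further: more negative B-score means stronger inhibition of thallium flux through KCNK3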
KCNK3 confirm: confirmation of human KCNK3 two-pore domain potassium channel inhibitors; shares compounds with KCNK3 block; CHO-KCNK3 thallium flux, FluxOR fluorescence; 0% buffer, 100% carvedilol maximal block; ratio percent of control, % at 10 µM; 2,400 compounds, 99% hits;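 active means ratio percent of control, averaged over triplicates, above buffer control mean plus 5 SD, cut at about 64% in these data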;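 further: ratio is the fluorescence rise from min to max over baseline after thallium stimulus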
KCNK3 noninduced: KCNK3 inhibitor counter-screen hit in non-induced cells; AID 651747; non-induced KCNK3 parental cells, FluxOR thallium flux; active compounds read low; shares compounds with KCNK3 block; 2,400 compounds, 40% hits; thallium flux ratio (lower = more inhibition) at 10 µM;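 active means thallium flux ratio, averaged over three wells, more than 5 SD below the buffer control mean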;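 further: host cells are CHO cells without KCNK3 induction; ratio is peak minus trough fluorescence over baseline then normalized to buffer controls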
* marks the source's active call; other numbers are inactive results; i = inactive; · = no result given. A selection: hits, their analogues and other compounds. The true share with any hit is near 4.1%.

SMILES	KCNK9 block	KCC2 mod	KCNQ1 pot	hERG protect	KCNQ1 block	KCNK3 block	KCNK3 confirm	KCNK3 noninduced
C=C(C)c1cccc(C(C)(C)NC(=O)N2CCCC(C(N)=O)C2)c1 (centres undefined)	i	1.3	i	-2	i	i	·	·
CCOC(=O)c1cc(-c2ccco2)nc2c1c(C)nn2-c1ccccc1	i	0.9	i	-6	i	-9.4*	93*	i
C/C(=N\NC(=S)NCc1ccccc1)c1ccccc1F	i	3.7	i	-5	i	i	·	·
Clc1ccc(NC2(c3nnnn3C3CCCCC3)CCCCC2)cc1	i	-0.23	i	-9	i	i	·	·
CC1(C)Cc2cccc(C(=O)NCc3ccco3)c2O1	i	-1.5	i	-8	i	-11*	105*	i
CCOc1ccccc1NC(=S)NC(=O)CCCOc1ccc(Cl)cc1Cl	i	-0.53	i	2	i	-11*	109*	i
N#Cc1cccc(C(c2nnnn2C2CCCC2)N2CCCCCC2)c1 (centres undefined)	-7.2*	0.15	i	-6	i	-15*	93*	i
O=S(=O)(c1ccccc1)N1CCN(c2ccnc3cc(Cl)ccc23)CC1	i	-0.55	i	-16	i	-9.3*	98*	i
c1ccc(-c2nc(NCCCn3ccnc3)c3ccccc3n2)cc1	i	0.34	i	-31	i	-11*	100*	0.15*
N#C/C(=C\c1ccc(N2CCOCC2)o1)c1ccccc1	i	-0.62	i	-16	i	-9*	144*	0.081*
Cn1c(=O)c2c(SCC(=O)N3CCCc4ccccc43)nc(CC(C)(C)C)nc2n(C)c1=O	i	·	i	-4	i	i	·	·
Cc1ccc(S(=O)(=O)N(C)CC(=O)O/N=C(\N)c2cccc([N+](=O)[O-])c2)cc1	i	-0.54	i	-12	i	i	·	·
O=C1CCCC2=C1C(c1ccc(Cl)cc1)C1C(=O)c3ccccc3C1=N2 (centres undefined)	i	-2.7	i	-17	i	i	·	·
NN=C1c2ccccc2C(=O)C1C(=O)C(c1ccccc1)c1ccccc1 (centres undefined)	·	·	·	·	·	-14*	138*	0.097*
O=c1[nH]c([N+](=O)[O-])nn1C(c1ccccc1)c1ccccc1	i	·	i	-5	i	-10*	0	i
CCN(CC)S(=O)(=O)c1ccc(-c2cc(C(=O)OC)sc2C(F)(F)F)cc1	i	0.15	i	-8	i	-9.7*	109*	i
C=CCOC(=O)C1=C(C)NC(C)=C(C(=O)OCC=C)C1c1ccc(C)o1	i	0.12	i	-3	i	-10*	104*	i
Cc1cc2c(=O)n(Cc3ccco3)c(SCC(=O)c3ccc(Cl)s3)nc2s1	-6.7*	0.69	i	-21	i	-9.7*	108*	i
Cc1ccc(-c2csc3ncnc(N4CCN(Cc5ccccc5)CC4)c23)cc1	i	·	i	-11	i	-11*	119*	i
Cc1ccc(S(=O)(=O)N2CCN(c3ncnc4scc(-c5ccccc5)c34)CC2)cc1	·	·	·	·	·	i	·	·
COc1ccccc1N(C)S(=O)(=O)c1ccc(C(=O)NCC2CCCCC2)cc1	·	·	·	·	·	i	·	·
COc1ccc(Cl)cc1NC(=O)CN(C)C(=O)c1cc2c(s1)CCC(C)C2 (centres undefined)	i	·	i	-11	i	-8.8*	107*	i
Cc1ccc(C(=O)CC(=O)c2ccc(C(C)(C)C)cc2)cc1	i	0.5	i	-12	i	i	·	·
CC(Sc1nnc(-c2cccs2)n1-c1ccccc1)C(=O)NCc1ccco1 (centres undefined)	i	·	i	-8	i	i	·	·
CCOc1ccc(-c2cccc(NC(=O)c3ccc(Br)o3)c2)nn1	i	·	i	-4	i	-12*	98*	i
SMILES	KCNK9 block	KCC2 mod	KCNQ1 pot	hERG protect	KCNQ1 block	KCNK3 block	KCNK3 confirm	KCNK3 noninduced
CN(C)c1cccc(C(=O)OCC(=O)Nc2ccccc2-c2ccccc2)c1	i	0.38	i	-1	i	i	·	·
Cc1cnc(C(=O)N2CCN(S(=O)(=O)c3cccc(Br)c3)CC2)cn1	·	·	·	·	·	i	·	·
O=C(c1ccccc1OCc1ccc(Cl)cc1)N1CCN(c2ccccn2)CC1	i	·	i	-18	i	-9*	119*	i
CC1=C(C(=O)Nc2cccc(C(=O)NC(C)c3ccccc3)c2)SCCO1 (centres undefined)	i	·	i	-13	i	-8.9*	76*	i
COc1ccc(Cl)cc1NC(=O)CN(C)C(=O)c1sc2ccccc2c1Cl	·	·	·	·	·	-12*	112*	i
CCOC(=O)C1CCN(C(=O)COC(=O)CNC(=O)c2ccc(C(C)(C)C)cc2)CC1	·	·	·	·	·	i	·	·
COc1ccc(Cc2nn3c(-c4ccccc4Br)nnc3s2)cc1	i	0.3	i	-4	i	i	·	·
COC(=O)c1[nH]c2cc(C)ccc2c1NC(=O)CN1CCN(C(=O)c2ccco2)CC1	i	0.74	i	-2	i	i	·	·
Cc1cc(N2CCCC2)c(F)cc1/C=C\[N+](=O)[O-]	i	-1.4	i	-36	i	-10*	128*	0.099*
N=c1c2ccccc2nc2n1CCCCCCCCCCC2	i	·	i	-9	i	i	·	·
COc1ccccc1C(C)Nc1ccc(S(=O)(=O)N2CCN(C)CC2)cc1[N+](=O)[O-] (centres undefined)	·	·	·	·	·	i	·	·
CC(C)Sc1nc(N2CCCC2)c2c(c1C#N)CC(C)(C)OC2	i	-0.53	i	-9	i	-10*	118*	0.14*
Cc1ccc(CNC(=O)Cn2c(=O)oc3ccccc32)o1	i	0.89	i	-4	i	-12*	77*	i
CC(=O)c1ccccc1NC(=O)COC(=O)C1=NN(c2ccccc2)C(=O)CC1	·	·	·	·	·	i	·	·
COn1c2c(c3c4no[n+]([O-])c4ccc31)CCCC2	i	0.087	i	-4	i	i	·	·
Cc1ccccc1CC(=O)c1ccc(O)c(C)c1O	i	-1.9	i	-12	i	-13*	115*	0.15*
